From ChEMBL document CHEMBL4732199, “Potent and orally bioavailable CDK8 inhibitors: Design, synthesis, structure-activity relationship analysis and biological evaluation” (Eur J Med Chem, 2021)

Tests used:
COLO 205 = test: Growth inhibition human COLO 205 cells after 72 hrs by resazurin or MTT assay; format: functional
In short: (§1)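 Tumour cell lines kept in RPMI-1640, DMEM or MEM with 10% FBS at 37 °C, 5% CO2, mycoplasma-free. Exposure lasted 72 h. Viability was read by MTT for adherent solid-tumour lines and by resazurin for suspension leukaemia lines. GI50 came from nonlinear regression, given as mean ± standard deviation of at least two replicates unless stated otherwise.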

[1] = Half life in Sprague-Dawley rat at 20 mg/kg, po measured up to 24 hrs by LC-MS/MS analysis; format: ADME, organism-based; conditions: in vivo
[2] = Toxicity in BALB/c mouse assessed as pathological alterations in left femora at 70 mg/kg, po administered once daily for 7 days and measured on day 15; format: organism-based; conditions: in vivo, 168 h, time 7 day
[3] = Toxicity in BALB/c mouse assessed as monocytes at 70 mg/kg, po administered once daily for 7 days and measured on day 15 by flow cytometric analysis; format: organism-based; conditions: in vivo, 168 h, time 7 day
[4] = molecular target: Glycogen synthase kinase-3 alpha (Homo sapiens, UniProt P49840); test: Inhibition of human GSKalpha S449A mutant (2 to 3nd residues) using YRRAAVPPSPSLSRHSSPHQS(p) EDEEE as substrate incubated for 40 mins in presence of [gamma-33P]-ATP by scintillation counting method
Chain of Glycogen synthase kinase-3 alpha (P49840 whole entry): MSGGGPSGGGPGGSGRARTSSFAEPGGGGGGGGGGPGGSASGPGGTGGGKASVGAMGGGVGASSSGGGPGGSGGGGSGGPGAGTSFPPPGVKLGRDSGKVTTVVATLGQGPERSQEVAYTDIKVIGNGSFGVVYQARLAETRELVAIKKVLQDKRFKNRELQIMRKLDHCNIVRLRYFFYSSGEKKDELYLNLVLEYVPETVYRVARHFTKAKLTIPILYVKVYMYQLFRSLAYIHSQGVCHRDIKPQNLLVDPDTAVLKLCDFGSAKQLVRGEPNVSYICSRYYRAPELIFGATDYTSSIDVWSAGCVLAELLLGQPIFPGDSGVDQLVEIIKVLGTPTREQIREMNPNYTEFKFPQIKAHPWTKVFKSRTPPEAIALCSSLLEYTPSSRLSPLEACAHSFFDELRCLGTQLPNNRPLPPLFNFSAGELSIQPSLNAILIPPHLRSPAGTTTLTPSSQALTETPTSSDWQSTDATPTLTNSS
In short: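 Outsourced radioisotope (HotSpot) kinase assay run by a contract lab, with ATP at the kinase's Km(ATP). The IC50 was converted to an apparent Ki by the Cheng-Prusoff equation, Ki = IC50/(1+[ATP]/Km(ATP)), using the experimentally determined Km(ATP).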

NB-4 = test: Growth inhibition human NB4 cells after 72 hrs by resazurin or MTT assay; format: functional; in short: as §1
[5] = molecular target: Protein kinase C theta type (Homo sapiens, UniProt Q04759); test: Inhibition of human full length PKCtheta using histone H1 as substrate incubated for 40 mins in presence of [gamma-33P]-ATP by scintillation counting method
Chain of Protein kinase C theta type (Q04759 whole entry): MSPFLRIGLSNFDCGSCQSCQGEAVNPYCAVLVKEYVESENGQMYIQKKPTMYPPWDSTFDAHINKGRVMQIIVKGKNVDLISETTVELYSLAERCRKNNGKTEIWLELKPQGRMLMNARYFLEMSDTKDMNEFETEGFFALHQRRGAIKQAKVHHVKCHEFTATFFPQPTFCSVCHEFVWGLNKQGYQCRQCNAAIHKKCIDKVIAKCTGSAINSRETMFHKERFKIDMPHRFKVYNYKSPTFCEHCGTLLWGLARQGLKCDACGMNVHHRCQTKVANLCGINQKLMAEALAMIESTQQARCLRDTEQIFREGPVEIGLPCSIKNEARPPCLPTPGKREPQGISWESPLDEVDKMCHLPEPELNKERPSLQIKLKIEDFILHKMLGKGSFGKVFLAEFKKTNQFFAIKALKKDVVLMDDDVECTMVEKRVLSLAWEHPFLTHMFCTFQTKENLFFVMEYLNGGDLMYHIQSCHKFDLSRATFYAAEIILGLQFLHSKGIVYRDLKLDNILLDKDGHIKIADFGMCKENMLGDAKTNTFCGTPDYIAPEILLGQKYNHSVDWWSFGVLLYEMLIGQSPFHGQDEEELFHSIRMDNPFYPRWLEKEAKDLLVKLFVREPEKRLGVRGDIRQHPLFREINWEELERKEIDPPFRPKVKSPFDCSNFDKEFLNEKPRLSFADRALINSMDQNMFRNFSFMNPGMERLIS
In short: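 IC50 measured in a contracted radiometric kinase assay with ATP at the experimentally determined Km(ATP) of each kinase. Apparent Ki was derived by Cheng-Prusoff: Ki = IC50/(1+[ATP]/Km(ATP)).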

[6] = Growth inhibition human WI38 cells after 72 hrs by resazurin or MTT assay; format: cell-based; conditions: WI-38 cells
[7] = AUC in Sprague-Dawley rat at 5 mg/kg, iv measured up to 24 hrs by LC-MS/MS analysis; format: ADME, organism-based; design: route intravenous, dose 5 mg/kg, time <=24; conditions: in vivo
HT-29 = test: Growth inhibition human HT-29 cells after 72 hrs by resazurin or MTT assay; format: functional; in short: as §1
A2780 = test: Growth inhibition human A2780 cells after 72 hrs by resazurin or MTT assay; format: functional; in short: as §1
MDA-MB-453 = test: Growth inhibition human MDA-MB-453 cells after 72 hrs by resazurin or MTT assay; format: functional; in short: as §1
[8] = Toxicity in BALB/c mouse assessed as dendritic cells at 70 mg/kg, po administered once daily for 7 days and measured on day 15 by flow cytometric analysis; format: organism-based; conditions: in vivo, 168 h, time 7 day
[9] = Oral bioavailability in Sprague-Dawley rat at 20 mg/kg measured up to 24 hrs by LC-MS/MS analysis; format: ADME, organism-based; conditions: in vivo
HL-60 = test: Growth inhibition human HL-60 cells after 72 hrs by resazurin or MTT assay; format: functional; in short: as §1
PANC-1 = test: Growth inhibition human PANC-1 cells after 72 hrs by resazurin or MTT assay; format: functional; in short: as §1
[10] = Cmax in Sprague-Dawley rat at 20 mg/kg, po measured up to 24 hrs by LC-MS/MS analysis; format: ADME, organism-based; design: route oral, dose 20 mg/kg, time <=24; conditions: in vivo
MDA-MB-231 = test: Growth inhibition human MDA-MB-231 cells after 72 hrs by resazurin or MTT assay; format: functional; in short: as §1
MOLM-13 = test: Growth inhibition human MOLM-13 cells after 72 hrs by resazurin or MTT assay; format: functional; in short: as §1
THP-1 = test: Growth inhibition human THP1 cells after 72 hrs by resazurin or MTT assay; format: functional; in short: as §1
HCT-116 = test: Growth inhibition human HCT-116 cells after 72 hrs by resazurin or MTT assay; format: functional; in short: as §1
[11] = Toxicity in BALB/c mouse assessed as destruction of vessel walls at 70 mg/kg, po administered once daily for 7 days and measured on day 15; format: organism-based; conditions: in vivo, 168 h, time 7 day
KG-1 = test: Growth inhibition human KG-1 cells after 72 hrs by resazurin or MTT assay; format: functional; in short: as §1
[12] = Toxicity in BALB/c mouse assessed as pathological alterations in lung at 70 mg/kg, po administered once daily for 7 days and measured on day 15; format: organism-based; conditions: in vivo, 168 h, time 7 day
[13] = Toxicity in BALB/c mouse assessed as macrophages at 70 mg/kg, po administered once daily for 7 days and measured on day 15 by flow cytometric analysis; format: organism-based; conditions: in vivo, 168 h, time 7 day
[14] = Toxicity in BALB/c mouse assessed as granulocytes at 70 mg/kg, po administered once daily for 7 days and measured on day 15 by flow cytometric analysis; format: organism-based; conditions: in vivo, 168 h, time 7 day
[15] = Toxicity in BALB/c mouse assessed as interstitial pneumonitis in lung at 70 mg/kg, po administered once daily for 7 days and measured on day 15; format: organism-based; conditions: in vivo, 168 h, time 7 day
KG-1a = test: Growth inhibition human KG-1a cells after 72 hrs by resazurin or MTT assay; format: functional; in short: as §1
[16] = Toxicity in BALB/c mouse assessed as neutrophils at 70 mg/kg, po administered once daily for 7 days and measured on day 15 by flow cytometric analysis; format: organism-based; conditions: in vivo, 168 h, time 7 day
[17] = Toxicity in BALB/c mouse assessed as B cells at 70 mg/kg, po administered once daily for 7 days and measured on day 15 by flow cytometric analysis; format: organism-based; conditions: in vivo, 168 h, time 7 day
[18] = Toxicity in BALB/c mouse assessed as infiltration of inflammatory cells at 70 mg/kg, po administered once daily for 7 days and measured on day 15; format: organism-based; conditions: in vivo, 168 h, time 7 day
[19] = Tmax in Sprague-Dawley rat at 20 mg/kg, po measured up to 24 hrs by LC-MS/MS analysis; format: ADME, organism-based; conditions: in vivo
[20] = AUC in Sprague-Dawley rat at 20 mg/kg, po measured up to 24 hrs by LC-MS/MS analysis; format: ADME, organism-based; design: route oral, dose 20 mg/kg, time <=24; conditions: in vivo
T47D = test: Growth inhibition human T47D cells after 72 hrs by resazurin or MTT assay; format: functional; in short: as §1
[21] = Toxicity in BALB/c mouse assessed as increase in CD3-T cells at 70 mg/kg, po administered once daily for 7 days and measured on day 15 by flow cytometric analysis; format: organism-based; conditions: in vivo, 168 h, time 7 day
U-937 = test: Growth inhibition human U-937 cells after 72 hrs by resazurin or MTT assay; format: functional; in short: as §1
[22] = Toxicity in BALB/c mouse assessed as increase in number of alveolar macrophages at 70 mg/kg, po administered once daily for 7 days and measured on day 15; format: organism-based; conditions: in vivo, 168 h, time 7 day
MCF7 = test: Growth inhibition human MCF7 cells after 72 hrs by resazurin or MTT assay; format: functional; in short: as §1
[23] = Toxicity in BALB/c mouse assessed as vasculitis in blood vessels at 70 mg/kg, po administered once daily for 7 days and measured on day 15; format: organism-based; conditions: in vivo, 168 h, time 7 day
[24] = Tmax in Sprague-Dawley rat at 5 mg/kg, iv measured up to 24 hrs by LC-MS/MS analysis; format: ADME, organism-based; conditions: in vivo

Compound | GI50 (COLO 205) | half-life [1] | Activity [2] | Activity [3] | Ki [4] | GI50 (NB-4) | Ki [5] | GI50 at 72 h [6] | AUC at 24 h [7] | GI50 (HT-29) | GI50 (A2780) | GI50 (MDA-MB-453) | Activity [8] | bioavailability [9] | GI50 (HL-60) | GI50 (PANC-1) | Cmax [10] | GI50 (MDA-MB-231) | GI50 (MOLM-13) | GI50 (THP-1) | also measured
Cn1cc(-c2ccc(-c3cncc(Cl)c3N3CCC4(CCNC4=O)CC3)cc2)cn1 | 37.7 µM | 4.24 h | Toxic | Non-Toxic | 0.231 µM | > 50 µM | 0.061 µM | > 50 µM | 10.5 µM·h | 48.6 µM | 35.9 µM | 43.1 µM | Non-Toxic | 41% | > 50 µM | 0.55 µM | 4.06 µM | 29.9 µM | 2.8 µM | > 50 µM | GI50 (HCT-116): 46.2 µM; Activity [11]: Toxic; GI50 (KG-1): 19.98 µM; Activity [12]: Toxic; Activity [13]: Non-Toxic; Activity [14]: Non-Toxic; Activity [15]: Toxic; GI50 (KG-1a): 32.71 µM; Activity [16]: Non-Toxic; Activity [17]: Non-Toxic; Activity [18]: Toxic; Tmax [19]: 1.33 h; AUC at 24 h [20]: 17.5 µM·h; GI50 (T47D): 15.1 µM; Activity [21]: Toxic; GI50 (U-937): 22.4 µM; Activity [22]: Toxic; GI50 (MCF7): > 50 µM; Activity [23]: Toxic; Tmax [24]: 4.2 min
O=C1NCCC12CCN(c1c(Cl)cncc1-c1cc3ccccc3o1)CC2 | > 50 µM | 2.24 h | Non-Toxic | Non-Toxic | 0.013 µM | 40.8 µM | 0.109 µM | 48.1 µM | 9.7 µM·h | 44.2 µM | 21.4 µM | 23.3 µM | Non-Toxic | 38% | 35.3 µM | > 50 µM | 2.77 µM | 40.7 µM | 6.18 µM | > 50 µM | GI50 (HCT-116): 40.6 µM; Activity [11]: Non-Toxic; GI50 (KG-1): 7.13 µM; Activity [12]: Non-Toxic; Activity [13]: Non-Toxic; Activity [14]: Non-Toxic; Activity [15]: Non-Toxic; GI50 (KG-1a): 19.55 µM; Activity [16]: Non-Toxic; Activity [17]: Non-Toxic; Activity [18]: Non-Toxic; Tmax [19]: 2.75 h; AUC at 24 h [20]: 14.6 µM·h; GI50 (T47D): 16.2 µM; Activity [21]: Toxic; GI50 (U-937): 1.36 µM; Activity [22]: Non-Toxic; GI50 (MCF7): > 50 µM; Activity [23]: Non-Toxic; Tmax [24]: 2.4 min
